Data: ChEMBL document CHEMBL4680121, “Development of (4-methoxyphenyl)-1H-tetrazol-5-amine regioisomers as a new class of selective antitubercular agents” (Eur J Med Chem, 2020)
≈ marks a conversion by molar mass, not a printed value.

Legend:
[1] = tested on: Staphylococcus epidermidis; experiment: Antibacterial activity against Staphylococcus epidermidis ATCC 1457 assessed as bacterial growth inhibition measured after 18 hrs by two-fold serial microdilution method; type: functional
Summary of the method: (§1)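 Two-fold serial broth microdilution in MH II medium following modified CLSI procedures. Compounds were dissolved in DMSO and diluted in medium to at most 1% solvent, tested from 0.03125 to 512 μg/ml. Final inoculum 10^6 CFU/ml. MIC was taken as the lowest concentration with no visible growth after 18 h at 35 °C.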

[2] = tested on: Mycobacterium tuberculosis; experiment: Antitubercular activity against Mycobacterium tuberculosis H37Rv ATCC 25618 assessed as inhibition of microbial growth by classical test tube method; type: functional
Summary of the method: (§2)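 Classical test-tube serial dilution in Youmans' modified Proskauer–Beck liquid medium with 10% bovine serum. Inoculum came from 14-day-old cultures. Compounds were given as DMSO solutions (stock 10 mg/ml), diluted geometrically in medium to 3.1–100 µg/ml, and incubated at 37 °C. MIC is the minimum concentration inhibiting growth relative to a no-compound control.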

[3] = tested on: Staphylococcus epidermidis; experiment: Antibacterial activity against Staphylococcus epidermidis ATCC 12228 assessed as bacterial growth inhibition measured after 18 hrs by two-fold serial microdilution method; type: functional; summary of the method: as §1
[4] = tested on: Mycobacterium tuberculosis; experiment: Antitubercular activity against Mycobacterium tuberculosis Spec.192 assessed as inhibition of microbial growth by classical test tube method; type: functional; summary of the method: as §2
Staphylococcus aureus [5] = experiment: Antibacterial activity against Staphylococcus aureus ATCC 6538 assessed as bacterial growth inhibition measured after 18 hrs by two-fold serial microdilution method; type: functional; summary of the method: as §1
[6] = tested on: Staphylococcus epidermidis; experiment: Antibacterial activity against Staphylococcus epidermidis ATCC 35984/RP62A assessed as bacterial growth inhibition measured after 18 hrs by two-fold serial microdilution method; type: functional; summary of the method: as §1
Klebsiella pneumoniae = experiment: Antibacterial activity against Klebsiella pneumoniae ATCC 10031 assessed as bacterial growth inhibition measured after 18 hrs by two-fold serial microdilution method; type: functional; summary of the method: as §1
Escherichia coli = experiment: Antibacterial activity against Escherichia coli ATCC 25922 assessed as bacterial growth inhibition measured after 18 hrs by two-fold serial microdilution method; type: functional; summary of the method: as §1
Pseudomonas aeruginosa [7] = experiment: Antibacterial activity against Pseudomonas aeruginosa PAO1 assessed as bacterial growth inhibition measured after 18 hrs by two-fold serial microdilution method; type: functional; summary of the method: as §1
Pseudomonas aeruginosa [8] = experiment: Antibacterial activity against Pseudomonas aeruginosa NCTC 6749 assessed as bacterial growth inhibition measured after 18 hrs by two-fold serial microdilution method; type: functional; summary of the method: as §1
Staphylococcus aureus [9] = experiment: Antibacterial activity against Staphylococcus aureus NCTC 4163 assessed as bacterial growth inhibition measured after 18 hrs by two-fold serial microdilution method; type: functional; summary of the method: as §1
Proteus vulgaris = experiment: Antibacterial activity against Proteus vulgaris NCTC 4635 assessed as bacterial growth inhibition measured after 18 hrs by two-fold serial microdilution method; type: functional; summary of the method: as §1
HaCaT [10] = experiment: Cytotoxicity against human HaCaT cells assessed as reduction in cell viability at 100 uM measured after 72 hrs by MTT assay; type: cell-based
Summary of the method: (§3)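 MTT viability assay on cells grown in DMEM with 10% heat-inactivated FBS, penicillin/streptomycin and 20 mM HEPES at 37 °C/5% CO2. Cells were seeded at 1×10^4 per well and allowed to adhere for 24 h, then the medium was refreshed. Compounds were added at 20–140 μM for 72 h at 37 °C, followed by MTT (0.5 mg/mL in serum-free medium) for 4 h. Untreated cells served as control. IC50 is the concentration giving 50% growth inhibition versus control.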

[11] = tested on: Mycobacterium intracellulare; experiment: Antimycobacterial activity against Mycobacterium intracellulare assessed as inhibition of microbial growth incubated for 1 week by MABA method; type: functional; settings: 168 h, time 1 weeks
Summary of the method: (§4)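 Microplate Alamar Blue assay using two-fold serial microdilution in Middlebrook 7H9 broth with 10% OADC, compounds 0.125–512 µg/ml from DMSO stocks. Inoculum came from fresh LJ culture, was adjusted to McFarland 1 and diluted 1:20. Plates were incubated 1 week at 37 °C, Alamar blue was added and plates were re-incubated 24 h. MIC was the lowest concentration preventing the blue-to-pink change. Each plate carried growth and sterile controls.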

HaCaT [12] = experiment: Cytotoxicity against human HaCaT cells assessed as reduction in cell viability measured after 72 hrs by MTT assay; type: cell-based; summary of the method: as §3
[13] = tested on: Mycolicibacterium fortuitum; experiment: Antibacterial activity against Mycobacterium fortuitum assessed as inhibition of microbial growth incubated for 1 week by MABA method; type: functional; settings: 168 h, time 1 weeks; summary of the method: as §4
Mycobacterium xenopi = experiment: Antibacterial activity against Mycobacterium xenopi assessed as inhibition of microbial growth incubated for 1 week by MABA method; type: functional; settings: 168 h, time 1 weeks; summary of the method: as §4
[14] = tested on: Mycobacterium tuberculosis; experiment: Antitubercular activity against Mycobacterium tuberculosis Spec.192 assessed as inhibition of microbial growth incubated for 1 week by MABA method; type: functional; settings: Mycobacterium tuberculosis, 192, 168 h; time 1 weeks
Summary of the method: (§5)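 Microplate Alamar Blue assay in Middlebrook 7H9 broth with 10% OADC. Inoculum from fresh LJ culture was adjusted to McFarland 1 and diluted 1:20. DMSO stocks were two-fold serially diluted to final 0.125–512 µg/ml, with growth and sterile controls. Plates ran 1 week at 37 °C, then Alamar blue was added for 24 h. MIC is the lowest concentration preventing the blue-to-pink change.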

[15] = tested on: Mycobacterium scrofulaceum; experiment: Antibacterial activity against Mycobacterium scrofulaceum assessed as inhibition of microbial growth incubated for 1 week by MABA method; type: functional; settings: 168 h, time 1 weeks; summary of the method: as §4
Mycobacterium kansasii = experiment: Antibacterial activity against Mycobacterium kansasii assessed as inhibition of microbial growth incubated for 1 week by MABA method; type: functional; settings: 168 h, time 1 weeks; summary of the method: as §4
V79 [16] = experiment: Cytotoxicity against Chinese Hamster V79 cells assessed as reduction in cell viability at 100 uM measured after 72 hrs by MTT assay; type: cell-based, Cricetulus griseus; settings: v79, 72 h; summary of the method: as §3
[17] = tested on: Mycobacterium tuberculosis; experiment: Antitubercular activity against Mycobacterium tuberculosis H37Rv ATCC 25618 assessed as inhibition of microbial growth incubated for 1 week by MABA method; type: functional; settings: H37Rv ATCC 25618, 168 h, time 1 weeks; summary of the method: as §5
Mycobacterium avium = experiment: Antimycobacterial activity against Mycobacterium avium assessed as inhibition of microbial growth incubated for 1 week by MABA method; type: functional; settings: 168 h, time 1 weeks; summary of the method: as §5
V79 [18] = experiment: Cytotoxicity against Chinese Hamster V79 cells assessed as reduction in cell viability measured after 72 hrs by MTT assay; type: cell-based; settings: Cricetulus griseus, V79, 72 h; summary of the method: as §3

SMILES | MIC [1] | MIC [3] | MIC (Staphylococcus aureus [5]) | MIC [6] | MIC (Klebsiella pneumoniae) | MIC (Escherichia coli) | MIC (Pseudomonas aeruginosa [7]) | MIC (Pseudomonas aeruginosa [8]) | MIC (Staphylococcus aureus [9]) | MIC (Proteus vulgaris) | Activity (HaCaT [10]) | MIC [11] | IC50 (HaCaT [12]) | MIC [13] | MIC (Mycobacterium xenopi) | MIC [14] | MIC [15] | MIC (Mycobacterium kansasii) | Activity (V79 [16]) | MIC [17] | further results
COc1ccc(NC(S)=Nc2ccc(F)cc2)cc1 | > 256 µg/mL | > 256 µg/mL | > 256 µg/mL | > 256 µg/mL | > 256 µg/mL | > 256 µg/mL | > 256 µg/mL | > 256 µg/mL | > 256 µg/mL | > 256 µg/mL | – | – | – | – | – | – | – | – | – | – | MIC [2]: 50 µg/mL; MIC [4]: 100 µg/mL
COc1ccc(Nc2nnnn2-c2ccccc2Br)cc1 | > 256 µg/mL | > 256 µg/mL | > 256 µg/mL | > 256 µg/mL | > 256 µg/mL | > 256 µg/mL | > 256 µg/mL | > 256 µg/mL | > 256 µg/mL | > 256 µg/mL | Non-Toxic | 256 µg/mL | 105 µM | > 512 µg/mL | > 512 µg/mL | 16 µg/mL | 128 µg/mL | 256 µg/mL | Non-Toxic | 16 µg/mL | MIC (Mycobacterium avium): > 512 µg/mL; IC50 (V79 [18]): 119 µM
COc1ccc(NC(=S)Nc2ccccc2Cl)cc1 | > 256 µg/mL | > 256 µg/mL | > 256 µg/mL | > 256 µg/mL | > 256 µg/mL | > 256 µg/mL | > 256 µg/mL | > 256 µg/mL | > 256 µg/mL | > 256 µg/mL | – | – | – | – | – | – | – | – | – | – | MIC [2]: 25 µg/mL; MIC [4]: 25 µg/mL
COc1ccc(Nc2nnnn2-c2cccc(Br)c2)cc1 | > 256 µg/mL | > 256 µg/mL | > 256 µg/mL | > 256 µg/mL | > 256 µg/mL | > 256 µg/mL | > 256 µg/mL | > 256 µg/mL | > 256 µg/mL | > 256 µg/mL | Non-Toxic | > 256 µg/mL | 107 µM | 512 µg/mL | 512 µg/mL | 16 µg/mL | 32 µg/mL | 512 µg/mL | Non-Toxic | 16 µg/mL | MIC (Mycobacterium avium): 64 µg/mL; IC50 (V79 [18]): 124 µM
COc1ccc(Nc2nnnn2-c2ccc(Br)cc2)cc1 | > 256 µg/mL | > 256 µg/mL | > 256 µg/mL | > 256 µg/mL | > 256 µg/mL | > 256 µg/mL | > 256 µg/mL | > 256 µg/mL | > 256 µg/mL | > 256 µg/mL | Non-Toxic | 256 µg/mL | 103 µM | > 512 µg/mL | 512 µg/mL | 16 µg/mL | 256 µg/mL | 512 µg/mL | Non-Toxic | 16 µg/mL | MIC (Mycobacterium avium): > 512 µg/mL; IC50 (V79 [18]): 125 µM
COc1ccc(Nc2nnnn2-c2ccc(F)cc2)cc1 | 128 µg/mL (≈ 449 µM) | 64 µg/mL (≈ 224 µM) | 64 µg/mL (≈ 224 µM) | 128 µg/mL (≈ 449 µM) | > 256 µg/mL | 256 µg/mL (≈ 897 µM) | 256 µg/mL (≈ 897 µM) | 256 µg/mL (≈ 897 µM) | 64 µg/mL (≈ 224 µM) | 256 µg/mL (≈ 897 µM) | Non-Toxic | 512 µg/mL | 101 µM | > 512 µg/mL | 256 µg/mL | 8 µg/mL | 64 µg/mL | 512 µg/mL | Non-Toxic | 8 µg/mL | MIC (Mycobacterium avium): > 512 µg/mL; IC50 (V79 [18]): 145 µM
COc1ccc(NC(=S)Nc2cccc(F)c2)cc1 | > 256 µg/mL | > 256 µg/mL | > 256 µg/mL | > 256 µg/mL | > 256 µg/mL | > 256 µg/mL | > 256 µg/mL | > 256 µg/mL | > 256 µg/mL | > 256 µg/mL | – | – | – | – | – | – | – | – | – | – | MIC [2]: 50 µg/mL; MIC [4]: 100 µg/mL
COc1ccc(Nc2nnnn2-c2ccccc2Cl)cc1 | 128 µg/mL (≈ 424 µM) | 64 µg/mL (≈ 212 µM) | 64 µg/mL (≈ 212 µM) | 64 µg/mL (≈ 212 µM) | 256 µg/mL (≈ 848 µM) | 256 µg/mL (≈ 848 µM) | 256 µg/mL (≈ 848 µM) | 256 µg/mL (≈ 848 µM) | 64 µg/mL (≈ 212 µM) | 256 µg/mL (≈ 848 µM) | Non-Toxic | 128 µg/mL | 100 µM | 128 µg/mL | 512 µg/mL | 8 µg/mL | 32 µg/mL | 256 µg/mL | Non-Toxic | 8 µg/mL | MIC (Mycobacterium avium): 512 µg/mL; IC50 (V79 [18]): 102 µM
COc1ccc(NC(=S)Nc2ccccc2F)cc1 | > 256 µg/mL | > 256 µg/mL | > 256 µg/mL | > 256 µg/mL | > 256 µg/mL | > 256 µg/mL | > 256 µg/mL | > 256 µg/mL | > 256 µg/mL | > 256 µg/mL | – | – | – | – | – | – | – | – | – | – | MIC [2]: 50 µg/mL; MIC [4]: 50 µg/mL
